We go through 18 molecules from ChEMBL document CHEMBL1139925, “Synthesis and topoisomerase poisoning activity of A-ring and E-ring substituted luotonin A derivatives” (2007).

Where only a bound is given, the exact number is not on record here.

Usually GI50 stands for the concentration giving 50% growth inhibition. The low end stands for more potent growth inhibition, the high end for less potent growth inhibition.

What all share (format): functional
Assay [1] relates to MCF7. The experiment in a line: Growth inhibition of adriamycin-resistant MCF7 cells after 4 days. The conditions noted are these: Homo sapiens, MCF7, 96 h. The method, boiled down: (§1)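 Adherent lines (HeLa S3 in MEM/7% FCS; MCF7 and ADR-Res) seeded at 2 · 10^3 cells per well. After one day, compounds in DMSO were diluted in culture medium over a 5-point range and added. Cells stained with 0.2% crystal violet in 20% ethanol for 1 h, washed, solubilized in 10% acetic acid, A570 read. GI50 = concentration giving 50% growth inhibition versus control.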

The subject of assay [2] is HeLa. In words: Growth inhibition of HeLa cells after 4 days. The conditions noted are these: Homo sapiens, 96 h. The method, boiled down:
as §1

In assay [3] the test system is MCF7. In words: Growth inhibition of MCF7 cells after 4 days. The following applies: Homo sapiens, MCF7, 96 h. The method, boiled down:
as §1

Assay [4] relates to CCRF-CEM. In words: Growth inhibition of human CEM cells by Alamar blue assay. The method, boiled down:
(§2)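 Leukemia lines (CEM, topo I-mutant CEM/C2, HL60, topo II-mutant MX2) seeded in 96-well plates. HL60/MX2 were kept in RPMI1640 with 10% FCS, 10 mM Hepes and 2 mM glutamine. After one day, DMSO-dissolved compounds were diluted in medium over a 5-point range and added. GI50 = concentration giving 50% growth inhibition versus control.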
In general terms: Resazurin is reduced to fluorescent resorufin, in cell work by metabolically active cells.

For assay [5], the system named is CEM/C2. In words: Growth inhibition of topoisomerase 1 mutated CEM/C2 cells by Alamar blue assay. The conditions noted are these: Homo sapiens. The method, boiled down: as §2
In assay [6] the test system is HL-60. In words: Growth inhibition of human HL60 cells by Almar blue assay. The method, boiled down:
as §2

Assay [7] can be described thus: Growth inhibition of topoisomerase 2 mutated mitoxantrone-resistant MX2 cells by Alamar blue assay. The conditions noted are these: Homo sapiens. The method, boiled down: as §2
The subject of assay [8] is CEM/C2. In words: Ratio of GI50 for camptothecin-resistant human CEM/C2 cells to GI50 for human CEM cells. The method, boiled down: (§3)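 Relative resistance index from GI50 values in paired 5-point growth inhibition assays run in parallel: GI50 in the mutant line (CEM/C2 or MX2) divided by GI50 in its parental line (CEM or HL60).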
In assay [9] the test system is HL-60. The experiment in a line: Ratio of GI50 for mitoxantrone-resistant human MX2 cells to GI50 for human HL60 cells. The method, boiled down: as §3

Take `CN(C)CCOc1ccc2nc3c(cc2c1)Cn1c-3nc2ccccc2c1=O`: the GI50 in assay [1] came to 4 µM; in [2], 2 µM; in assay [3] it was 2 µM; in assay [4] it was 3 µM; in assay [5] it was 7 µM; in [6], 4 µM. Besides, growth in [7] was halved (GI50) at 9 µM. Moreover, the RatioGI50 in [8] and in [9] was 2 each time.

`O=c1c2cccnc2nc2n1Cc1cc3ccccc3nc1-2` [16-AZALUOTONIN A]: the GI50 in [1], in assay [2] and in [3] was more than 20 µM throughout.

As to `O=c1c2ccccc2nc2n1Cc1cc3c(CN4CCOCC4)c(O)ccc3nc1-2`, the GI50 in [1], in assay [2] and in [3] was more than 20 µM throughout.

As to `O=c1c2ccccc2nc2n1Cc1cc3ccccc3nc1-2` [LUOTONIN A], the GI50 was 5 µM in assay [1]; 3 µM in assay [2]; 3 µM in [3]; not below 40 µM in assay [4]; more than 40 µM in [5].

Regarding `Nc1cccc2c(=O)n3c(nc12)-c1nc2ccccc2cc1C3` [16-AMINOLUOTONIN A], the GI50 in assay [1] is 3 µM; in assay [2], 2 µM; in assay [3], 2 µM; in assay [4] it was 6 µM; in assay [5], more than 40 µM; in [6] it was 15 µM. The 50% growth inhibitory concentration (GI50) in assay [7] is more than 40 µM. The figures for the RatioGI50 in [8] and in assay [9] were more than 7 and more than 2.5, respectively.

Turning to `CN(C)Cc1c(O)ccc2nc3c(cc12)Cn1c-3nc2ccccc2c1=O`, the GI50 in assay [1] was more than 20 µM; in [2], 10 µM; in [3], 13 µM; in assay [4], 30 µM; in [5], more than 40 µM; in [6], 20 µM. In [7], this molecule had a GI50 of more than 40 µM. Further, the RatioGI50 in [8] was more than 1.5; in assay [9], more than 2.

With `O=c1c2cc(O)c(O)cc2nc2n1Cc1cc3ccccc3nc1-2` [17,18-DIHYDROXYLUOTONIN A], the GI50 is more than 20 µM in assay [1]; 6 µM in assay [2]; 10 µM in assay [3]; 9 µM in assay [4]; more than 40 µM in [5]; more than 40 µM in assay [6]. The same molecule showed a GI50 in assay [7] of more than 40 µM. In addition, in [8], the RatioGI50 is listed as more than 4.

Take `CCN(CC)CCOc1ccc2nc3c(cc2c1)Cn1c-3nc2ccccc2c1=O`: the GI50 in assay [1] is 4 µM; in [2], 2 µM; in assay [3], 3 µM; in [4] it was 3 µM; in assay [5] it was 7 µM; in [6] it was 4 µM. In addition, in assay [7], the GI50 amounted to 10 µM. For the same molecule, the RatioGI50 in [8] was found to be 2; in assay [9], 2.5.

Regarding `COc1ccc2nc3c(cc2c1)Cn1c-3nc2ccccc2c1=O` [10-METHOXYLUOTONIN A], the values for the concentration for 50% growth inhibition (GI50) in assay [1], in assay [2] and in assay [3] were more than 20 µM, more than 10 µM and more than 20 µM, respectively.

Take `CCc1c2c(nc3ccc(OC(=O)N4CCC(N5CCCCC5)CC4)cc13)-c1cc3c(c(=O)n1C2)COC(=O)[C@]3(O)CC` [IRINOTECAN]: the 50% growth inhibitory concentration (GI50) in assay [1], in assay [2] and in assay [3] was more than 1 µM in each case.

With `CC[C@@]1(O)C(=O)OCc2c1cc1n(c2=O)Cc2cc3c(CN(C)C)c(O)ccc3nc2-1` [TOPOTECAN], the results for the GI50 in [1], in assay [2] and in [3] were 0.04 µM, 0.03 µM and 0.05 µM, respectively.

With `O=C1c2c(O)ccc(O)c2C(=O)c2c(NCCNCCO)ccc(NCCNCCO)c21` [MITOXANTRONE], the results for the concentration for 50% growth inhibition (GI50) in assay [6] and in assay [7] were 0.01 µM and 0.13 µM, respectively. In addition, the RatioGI50 in assay [9] worked out at 13.

`O=c1c2cccc(Cl)c2nc2n1Cc1cc3ccccc3nc1-2` [16-CHLOROLUOTONIN A]: the GI50 in assay [1] is 13 µM; in assay [2] it was more than 10 µM; in assay [3] it was 10 µM.

Turning to `CC[C@@]1(O)C(=O)OCc2c1cc1n(c2=O)Cc2cc3ccccc3nc2-1` [CAMPTOTHECIN], the 50% growth inhibitory concentration (GI50) was 0.01 µM in [1]; 0.01 µM in assay [2]; 0.01 µM in assay [3]; 0.002 µM in assay [4]; more than 1 µM in assay [5]; 0.03 µM in [6]. In addition, growth in assay [7] was halved (GI50) at 0.02 µM. Further, in [8], the RatioGI50 is more than 500.

For `COc1cc2nc3n(c(=O)c2cc1OC)Cc1cc2ccccc2nc1-3` [17,18-DIMETHOXYLUOTONIN A], the GI50 in [1] is more than 20 µM; in assay [2], more than 10 µM; in assay [3] it was more than 20 µM.

For `O=c1c2ccccc2nc2n1Cc1cc3cc(O)ccc3nc1-2` [10-HYDROXYLUOTONIN A], the figures for the 50% growth inhibitory concentration (GI50) in [1], in assay [2] and in assay [3] were more than 20 µM, more than 10 µM and more than 20 µM, respectively.

For `COc1cccc2c(=O)n3c(nc12)-c1nc2ccccc2cc1C3` [16-METHOXYLUOTONIN A], the results for the GI50 in assay [1], in assay [2] and in assay [3] were more than 20 µM, 12 µM and more than 20 µM, respectively.

For the molecule `CC(=O)Nc1cccc2c(=O)n3c(nc12)-c1nc2ccccc2cc1C3` [16-ACETAMIDOLUOTONIN A], the concentration for 50% growth inhibition (GI50) in assay [1], in [2] and in assay [3] was more than 20 µM in each case.
